Experimental data published in article PMC3217223 (Bioorganic & Medicinal Chemistry, 2009).
Structures can show the parent of a compound that is named as a salt.

Tests used:
[1] = tested on: bloodstream form T. brucei (strain 427); experiment: T. brucei culturing and drug test; format: cell-based, Trypanosoma brucei; details: for Trypanocidal activity (in words): at concentrations up to 5 mg mL^−1; for Trypanocidal properties (in words): bloodstream form T. brucei
Summary of the method: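 Parasites were kept at 37 °C in modified Iscove's medium (pH 7.4) and grown for 48 h with a range of test compound concentrations. Cell density at each concentration was counted by hemocytometer and expressed as percent of untreated control growth. Concentrations giving 50% and 90% growth inhibition (IC₅₀, IC₉₀) were determined. Run in triplicate.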

influenza virus A/H1N1 = format: cell-based, influenza virus A/Puerto Rico/8/34 (H1N1); details: influenza virus A/H1N1 (A/Puerto Rico/8/34); microscopy and MTS assay
vaccinia virus = format: cell-based
[2] = tested on: respiratory syncytial virus; format: cell-based; details: microscopy and MTS assay
influenza virus B = format: cell-based, influenza virus B/Hong Kong/5/72; details: influenza virus B (B/Hong Kong/5/72); microscopy and MTS assay
feline coronavirus = format: cell-based; details: microscopy and MTS assay
[3] = tested on: herpes simplex virus type 1; format: cell-based; details: microscopy and MTS assay
influenza virus A/H3N2 = format: cell-based, influenza virus A/Hong Kong/7/87 (H3N2); details: influenza virus A/H3N2 (A/Hong Kong/7/87); microscopy and MTS assay
[4] = tested on: herpes simplex virus type 2; format: cell-based; details: microscopy and MTS assay
sindbis virus = format: cell-based; details: microscopy and MTS assay
Coxsackievirus B4 = format: cell-based; details: microscopy and MTS assay
[5] = tested on: vesicular stomatitis virus; format: cell-based
parainfluenza-3 virus = format: cell-based; details: microscopy and MTS assay
Punta Toro virus = format: cell-based; details: microscopy and MTS assay
Reovirus-1 = format: cell-based; details: microscopy and MTS assay
NMDA receptors = format: cell-based; details: for NMDA receptor antagonism (in words): cerebellar granule neurons, glutamate or NMDA 100 μM + glycine 10 μM

Row | Structure (SMILES) | Trypanocidal activity (in words) [1] | Antiviral activity (influenza virus A/H1N1) | Antiviral activity (vaccinia virus) | Antiviral activity [2] | Antiviral activity (influenza virus B) | Antiviral activity (feline coronavirus) | Antiviral activity [3] | Antiviral activity (influenza virus A/H3N2) | Antiviral activity [4] | Antiviral activity (sindbis virus) | Antiviral activity (Coxsackievirus B4) | Antiviral activity [5] | Antiviral activity (parainfluenza-3 virus) | Antiviral activity (Punta Toro virus) | Antiviral activity (Reovirus-1) | NMDA receptor antagonism (in words) (NMDA receptors) | other results
1 | CN(CCc1ccccc1)C12CC3CC(CC(C3)O1)C2 [Compound 3b, N-Methyl-N-(2-phenylethyl)(2-oxaadamant-1-yl)amine hydrochloride] | no activity | – | – | – | – | – | – | – | – | – | – | – | – | – | – | – | –
2 | NC12CC3CC(C1)CC(C1CCCCC1)(C3)O2 [Compound 10d, (3-cyclohexyl-2-oxaadamant-1-yl)amine hydrochloride] | – | none of the compounds was found to be active | None of the tested compounds displayed activity | None of the tested compounds displayed activity | none of the compounds was found to be active | None of the tested compounds displayed activity | None of the tested compounds displayed activity | none of the compounds was found to be active | None of the tested compounds displayed activity | None of the tested compounds displayed activity | None of the tested compounds displayed activity | None of the tested compounds displayed activity | None of the tested compounds displayed activity | None of the tested compounds displayed activity | None of the tested compounds displayed activity | – | –
3 | NC12CC3CC(C1)CC(c1ccccc1)(C3)O2 [Compound 10c, (3-Phenyl-2-oxaadamant-1-yl)amine hydrochloride] | – | none of the compounds was found to be active | None of the tested compounds displayed activity | None of the tested compounds displayed activity | none of the compounds was found to be active | None of the tested compounds displayed activity | None of the tested compounds displayed activity | none of the compounds was found to be active | None of the tested compounds displayed activity | None of the tested compounds displayed activity | None of the tested compounds displayed activity | None of the tested compounds displayed activity | None of the tested compounds displayed activity | None of the tested compounds displayed activity | None of the tested compounds displayed activity | only a weak NMDA receptor antagonist | –
4 | NC12CC3CC(CC(C3)O1)C2 [Compound 7, (2-Oxaadamant-1-yl)amine hydrochloride] | no activity | none of the compounds was found to be active | None of the tested compounds displayed activity | None of the tested compounds displayed activity | none of the compounds was found to be active | None of the tested compounds displayed activity | None of the tested compounds displayed activity | none of the compounds was found to be active | None of the tested compounds displayed activity | None of the tested compounds displayed activity | None of the tested compounds displayed activity | None of the tested compounds displayed activity | None of the tested compounds displayed activity | None of the tested compounds displayed activity | None of the tested compounds displayed activity | inactive | –
5 | CN(C)C12CC3CC(CC(C)(C3)O1)C2 [Compound 11a, N,N-Dimethyl(3-methyl-2-oxaadamant-1-yl)amine hydrochloride] | – | – | – | – | – | – | – | – | – | – | – | – | – | – | – | inactive | Trypanocidal activity relative to amantadine ([1]; compared with amantadine): at least 30 times; Trypanocidal activity relative to rimantadine ([1]; compared with rimantadine): approximately twice
6 | CCC12CC3CC(C1)CC(NC)(C3)O2 [Compound 15, N-Methyl(3-ethyl-2-oxaadamant-1-yl)amine hydrochloride] | – | none of the compounds was found to be active | None of the tested compounds displayed activity | None of the tested compounds displayed activity | none of the compounds was found to be active | None of the tested compounds displayed activity | None of the tested compounds displayed activity | none of the compounds was found to be active | None of the tested compounds displayed activity | None of the tested compounds displayed activity | None of the tested compounds displayed activity | None of the tested compounds displayed activity | None of the tested compounds displayed activity | None of the tested compounds displayed activity | None of the tested compounds displayed activity | – | Trypanocidal properties (in words) [1]: no significant trypanocidal properties
7 | c1ccc(CN(Cc2ccccc2)C23CC4CC(CC(C4)O2)C3)cc1 [Compound 8, N,N-Dibenzyl(2-oxaadamant-1-yl)amine] | no activity | – | – | – | – | – | – | – | – | – | – | – | – | – | – | inactive | –
8 | CCN(CC)C12CC3CC(CC(CC)(C3)O1)C2 [Compound 12, N,N-Diethyl(3-ethyl-2-oxaadamant-1-yl)amine hydrochloride] | – | – | – | – | – | – | – | – | – | – | – | – | – | – | – | – | Potency as NMDA receptor antagonist relative to amantadine (NMDA receptors; compared with amantadine): seven times more potent than amantadine; Potency as NMDA receptor antagonist relative to memantine (NMDA receptors; compared with memantine): ten times less potent than memantine
9 | CCC12CC3CC(C1)CC(NCc1ccccc1)(C3)O2 [Compound 13, N-Benzyl(3-ethyl-2-oxaadamant-1-yl)amine hydrochloride] | – | – | – | – | – | – | – | – | – | – | – | – | – | – | – | – | Trypanocidal properties (in words) [1]: no significant trypanocidal properties
10 | c1ccc(CNC23CC4CC(CC(C4)O2)C3)cc1 [Compound 2a, N-Benzyl(2-oxaadamant-1-yl)amine hydrochloride] | no activity | none of the compounds was found to be active | None of the tested compounds displayed activity | None of the tested compounds displayed activity | none of the compounds was found to be active | None of the tested compounds displayed activity | None of the tested compounds displayed activity | none of the compounds was found to be active | None of the tested compounds displayed activity | None of the tested compounds displayed activity | None of the tested compounds displayed activity | None of the tested compounds displayed activity | None of the tested compounds displayed activity | None of the tested compounds displayed activity | None of the tested compounds displayed activity | inactive | –
11 | CN(Cc1ccccc1)C12CC3CC(CC(C3)O1)C2 [Compound 3a, N-Benzyl-N-methyl(2-oxaadamant-1-yl)amine] | no activity | – | – | – | – | – | – | – | – | – | – | – | – | – | – | inactive | –
12 | CC12CC3CC(C1)CC(N)(C3)O2 [Compound 10a, (3-Methyl-2-oxaadamant-1-yl)amine hydrochloride] | – | – | – | – | – | – | – | – | – | – | – | – | – | – | – | inactive | –
13 | c1ccc(CCNC23CC4CC(CC(C4)O2)C3)cc1 [Compound 2b, N-(2-Phenylethyl)(2-oxaadamant-1-yl)amine hydrochloride] | no activity | – | – | – | – | – | – | – | – | – | – | – | – | – | – | – | –
